We go through 167 variants from the RNAGym collection of RNA variant scans (doi:10.1002/anie.201605470).

Sequences and labels used below:
B1: Osa-1-4 twister ribozyme (parent)
chain: CCGCCUAACACUGCCAAUGCCGGUCCCAAGCCCGGAUAAAAGUGGAGGGGGCGG

In this series the parent is B1. Kind of series: self-cleavage, relative activity (ratio to wild type); higher = more cleavage; co-transcriptional. A digest of the protocol: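 A DNA template was synthesised for a 54-nucleotide twister ribozyme from Oryza sativa, with 97 % wild-type base and 1 % of each other base at each of the 48 positions downstream of the cleavage site. The ribozyme cleaved itself co-transcriptionally during 2 h of in vitro transcription at 37 °C. Reverse transcription with a template-switching oligonucleotide, PCR amplification and deep sequencing followed, and cleavage status came from reads with or without upstream sequence. Relative activity is the fraction cleaved normalised to wild type.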
As for A46C G30A, the self-cleavage is 0.01. Take A46C G30U: the self-cleavage worked out at 0.02. For the variant A46C G30C, the self-cleavage was 0.02. Consider G44A G54C, for which the self-cleavage worked out at 0.93. On to G44A G54A, for which the self-cleavage is 0.92. Under G44A G54U stands 0.94; under G45U U37G, 0.21; under G45U U37C, 0.17. As for G45U U37A, the figure is 0.09; as for G44U G45C, 0.06; as for G44U G45A, 0.1. With G44U G45U, the self-cleavage came out at 0.08. Under A46C C32G stands 0.03. A46C C32U: the self-cleavage amounted to 0.04. As for A46C C32A, the figure is 0.03; as for G44U G49A, 0.12. Under G44U G49C stands 0.08. As to G44U G49U, the self-cleavage stood at 0.11. Under A46C G54A stands 0.09; under A46C G54C, 0.08; under A46C G54U, 0.19. As for A46C C52A, the figure is 0.07; as for A46C C52G, 0.09; as for A46C C52U, 0.08.

Turning to G44U G54U, the self-cleavage amounted to 0.9.

With G44U G54C, the self-cleavage came to 0.92. As for G44U G54A, the figure is 0.88.

In the case of A46C G50U, the self-cleavage is 0.09. Consider A46C G50A, for which the self-cleavage was found to be 0.1. Under A46C G50C stands 0.08; under G45A G49C, 0.05. For G45A G49A, the self-cleavage was found to be 0.05.

In the case of G45A G49U, the self-cleavage amounted to 0.04. As to G44C U12A, the self-cleavage is 0.4. As for G44C U12C, the self-cleavage stood at 0.31.

Consider G44C U12G, for which the self-cleavage was determined as 0.08.

Turning to G45U G49A, the self-cleavage was 0.04.

With G45U G49U, the self-cleavage was found to be 0.04. As for G45U G49C, the figure is 0.02; as for G45A, 0.52; as for G45U, 0.17.

Turning to G45C, the self-cleavage is 0.06. As for G45C G54A, the figure is 0.08. As for G45C G54C, the figure is 0.07; as for G45C G54U, 0.17.

For G44C U43G, the self-cleavage was found to be 0.07. Under G44C U43C stands 0.73. As for G44C U43A, the self-cleavage came out at 0.74. As for A46C C15U, the figure is 0.04.

Turning to A46C C15A, the self-cleavage was found to be 0.03. As for A46C C15G, the figure is 0.04; as for G44U U18G, 0.64; as for G44U U18C, 0.69.

With G44U U18A, the self-cleavage is 0.83. For G44C, the self-cleavage is 0.98. As for G44U, the figure is 0.93.

Consider G45A G53C, for which the self-cleavage came out at 0.05. As to G45A G53A, the self-cleavage amounted to 0.09. Under G45A G53U stands 0.07; under A46C U12C, 0.04.

On to A46C U12G, for which the self-cleavage turned out to be 0.03. As for A46C U12A, the self-cleavage is 0.05. With A46C G51A, the self-cleavage was 0.07. With A46C G51C, the self-cleavage was 0.04. Under A46C G51U stands 0.05. In the case of G45C G53C, the self-cleavage stood at 0.05. As for G45C G53U, the figure is 0.06; as for G45C G53A, 0.06. Take G44C G53U: the self-cleavage was determined as 0.38.

Turning to G44C G53A, the self-cleavage was determined as 0.81. Take G44C G53C: the self-cleavage stood at 0.09.

Regarding A46C C21U, the self-cleavage was found to be 0.06. For A46C C21G, the self-cleavage came to 0.03. Under A46C C21A stands 0.06. Consider G44C U24A, for which the self-cleavage was found to be 0.2. Take G44C U24C: the self-cleavage is 0.2. As for G44C U24G, the figure is 0.01.

With G45U U12C, the self-cleavage worked out at 0.06. For the variant G45U U12A, the self-cleavage turned out to be 0.06.

As for G45U U12G, the self-cleavage amounted to 0.07. As for G45U U43A, the figure is 0.06. Under G45U U43G stands 0.06. Under G45U U43C stands 0.06. Regarding G45A U18G, the self-cleavage is 0.45. As for G45A U18C, the figure is 0.29; as for G45A U18A, 0.43; as for A46C G35U, 0.05. Regarding A46C G35A, the self-cleavage amounted to 0.06.

For A46C G35C, the self-cleavage was found to be 0.04. As for G45C U12G, the self-cleavage is 0.05. Under G45C U12C stands 0.05; under G45C U12A, 0.06. On to G45C G51A, for which the self-cleavage is 0.06. Turning to G45C G51C, the self-cleavage turned out to be 0.05. As for G45C G51U, the figure is 0.05; as for G45U G51A, 0.08.

Regarding G45U G51C, the self-cleavage was 0.04.

With G45U G51U, the self-cleavage was 0.05. In the case of G45C U43A, the self-cleavage came out at 0.06. Under G45C U43C stands 0.06; under G45C U43G, 0.04. As for G44U U43C, the figure is 0.37; as for G44U U43G, 0.11; as for G44U U43A, 0.66. Under G44C G45U stands 0.07. On to G44C G45A, for which the self-cleavage turned out to be 0.14.

On to G44C G45C, for which the self-cleavage was 0.08. Under G44C U18G stands 0.64; under G44C U18A, 0.88. Consider G44C U18C, for which the self-cleavage was found to be 0.83.

On to A46C G53U, for which the self-cleavage stood at 0.08.

For A46C G53C, the self-cleavage amounted to 0.04. In the case of A46C G53A, the self-cleavage was determined as 0.07. As for A46C C31G, the figure is 0.02. Turning to A46C C31A, the self-cleavage was 0.01. For the variant A46C C31U, the self-cleavage was 0.04.

Take G44C G49C: the self-cleavage was 0.07. For G44C G49A, the self-cleavage amounted to 0.11. Turning to G44C G49U, the self-cleavage is 0.1.

On to G45A G51U, for which the self-cleavage turned out to be 0.07. For G45A G51C, the self-cleavage is 0.06.

G45A G51A: the self-cleavage was found to be 0.12. As for G44A G53C, the figure is 0.1; as for G44A G53U, 0.47; as for G44A G53A, 0.83. As for G44U G51A, the figure is 0.69; as for G44U G51U, 0.19. As for G44U G51C, the figure is 0.07; as for A46C C27G, 0.01; as for A46C C27A, 0.03. As to A46C C27U, the self-cleavage is 0.04. Under G44C G50A stands 0.5; under G44C G50C, 0.81. With G44C G50U, the self-cleavage came out at 1. With A46C G34C, the self-cleavage was found to be 0.05.

Take A46C G34A: the self-cleavage was 0.06. Take A46C G34U: the self-cleavage was 0.04. For the variant A46C G22A, the self-cleavage amounted to 0.06. As for A46C G22C, the figure is 0.03; as for A46C G22U, 0.04; as for G44U U12A, 0.11. With G44U U12G, the self-cleavage worked out at 0.15. Take G44U U12C: the self-cleavage amounted to 0.43. As for G45C G47U, the self-cleavage is 0.05. As for G45C G47C, the figure is 0.05; as for G45C G47A, 0.05; as for A46C U37G, 0.09.

Turning to A46C U37C, the self-cleavage amounted to 0.07. A46C U37A: the self-cleavage turned out to be 0.05. Consider G45C U24C, for which the self-cleavage is 0.02. As for G45C U24A, the figure is 0.04. Under G45C U24G stands 0.01; under G44U U37A, 0.66; under G44U U37C, 0.99.

With G44U U37G, the self-cleavage came to 0.95.

In the case of G44U G47C, the self-cleavage stood at 0.07.

Consider G44U G47A, for which the self-cleavage was 0.14. As for G44U G47U, the figure is 0.1; as for G44A G49C, 0.06. As for G44A G49A, the figure is 0.07; as for G44A G49U, 0.07. As for G45A U12A, the figure is 0.09. As for G45A U12G, the self-cleavage was 0.07. Under G45A U12C stands 0.09.

In the case of G44C G51U, the self-cleavage amounted to 0.16. As to G44C G51C, the self-cleavage came to 0.07. Take G44C G51A: the self-cleavage stood at 0.67.
